Results published in ChEMBL document CHEMBL1255187, “Structure-based design and synthesis of potent, ethylenediamine-based, mammalian farnesyltransferase inhibitors as anticancer agents” (J Med Chem, 2010).

Target: Geranylgeranyl transferase type I (Homo sapiens, UniProt P49354+P53609)
Assay: Inhibition of human geranylgeranyltransferase-1 assessed as incorporation of [3H]GGPP into H-Ras-CVLL
Format: protein-complex assay
Outline: (§1)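 In vitro radiometric assay measuring transfer of [3H]FPP (FTase) or [3H]GGPP (GGTase-I) onto recombinant H-Ras-CVLS or H-Ras-CVLL, respectively.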

SMILES	IC50
Cn1cnc(S(=O)(=O)N(CCN(Cc2cncn2C)c2ccc(C#N)cc2)CC(=O)NC(C)(C)C)c1	> 10000 nM
Cn1cnc(S(=O)(=O)N(CCN(Cc2cncn2C)c2ccc(C#N)cc2)Cc2ccco2)c1	13400 nM
C=C(C)CN(CCN(Cc1cncn1C)c1ccc(C#N)cc1)S(=O)(=O)c1cn(C)cn1	600 nM
Cc1nc(C)c(CN(CCN(Cc2cncn2C)c2ccc(C#N)cc2)S(=O)(=O)c2cn(C)cn2)s1	> 10000 nM
Cn1cncc1CN(CCN(Cc1ccccc1)S(=O)(=O)c1ccccc1)c1ccc(C#N)cc1	310 nM
Cc1noc(C)c1CN(CCN(Cc1cncn1C)c1ccc(C#N)cc1)S(=O)(=O)c1cn(C)cn1	1360 nM

Next, values leading:

IC50	SMILES
940 nM	Cn1cnc(S(=O)(=O)N(CCN(Cc2cncn2C)c2ccc(C#N)cc2)Cc2ccsc2)c1
550 nM	Cn1cnc(S(=O)(=O)N(CCN(Cc2cncn2C)c2ccc(C#N)cc2)Cc2cccc(-c3ccccc3)c2)c1
780 nM	Cc1ccccc1CN(CCN(Cc1cncn1C)c1ccc(C#N)cc1)S(=O)(=O)c1cn(C)cn1

Target: Protein farnesyltransferase (Homo sapiens, UniProt P49354+P49356)
Assay: Inhibition of human farnesyltransferase assessed as incorporation of [3H]FPP into H-Ras-CVLS
Format: protein-complex assay
Outline: as §1

SMILES	IC50
Cn1cnc(S(=O)(=O)N(CCN(Cc2cncn2C)c2ccc(C#N)cc2)CC(=O)NC(C)(C)C)c1	1400 nM
Cn1cnc(S(=O)(=O)N(CCN(Cc2cncn2C)c2ccc(C#N)cc2)Cc2ccco2)c1	870 nM
C=C(C)CN(CCN(Cc1cncn1C)c1ccc(C#N)cc1)S(=O)(=O)c1cn(C)cn1	114 nM
Cc1nc(C)c(CN(CCN(Cc2cncn2C)c2ccc(C#N)cc2)S(=O)(=O)c2cn(C)cn2)s1	6200 nM
Cn1cncc1CN(CCN(Cc1ccccc1)S(=O)(=O)c1ccccc1)c1ccc(C#N)cc1	41 nM
Cc1noc(C)c1CN(CCN(Cc1cncn1C)c1ccc(C#N)cc1)S(=O)(=O)c1cn(C)cn1	510 nM

Continued, values first:

IC50	SMILES
67 nM	Cn1cnc(S(=O)(=O)N(CCN(Cc2cncn2C)c2ccc(C#N)cc2)Cc2ccsc2)c1
230 nM	Cn1cnc(S(=O)(=O)N(CCN(Cc2cncn2C)c2ccc(C#N)cc2)Cc2cccc(-c3ccccc3)c2)c1
51 nM	Cc1ccccc1CN(CCN(Cc1cncn1C)c1ccc(C#N)cc1)S(=O)(=O)c1cn(C)cn1

Species on record: Homo sapiens
Assay: Selectivity ratio of IC50 for human geranylgeranyltransferase-1 to IC50 for human farnesyltransferase

SMILES	Selectivity ratio
Cn1cnc(S(=O)(=O)N(CCN(Cc2cncn2C)c2ccc(C#N)cc2)CC(=O)NC(C)(C)C)c1	> 7.1
Cn1cnc(S(=O)(=O)N(CCN(Cc2cncn2C)c2ccc(C#N)cc2)Cc2ccco2)c1	15
C=C(C)CN(CCN(Cc1cncn1C)c1ccc(C#N)cc1)S(=O)(=O)c1cn(C)cn1	5.3
Cc1nc(C)c(CN(CCN(Cc2cncn2C)c2ccc(C#N)cc2)S(=O)(=O)c2cn(C)cn2)s1	> 1.6
Cn1cncc1CN(CCN(Cc1ccccc1)S(=O)(=O)c1ccccc1)c1ccc(C#N)cc1	7.6
Cc1noc(C)c1CN(CCN(Cc1cncn1C)c1ccc(C#N)cc1)S(=O)(=O)c1cn(C)cn1	2.7

Second part, the compound after the results:

Selectivity ratio	SMILES
14	Cn1cnc(S(=O)(=O)N(CCN(Cc2cncn2C)c2ccc(C#N)cc2)Cc2ccsc2)c1
2.4	Cn1cnc(S(=O)(=O)N(CCN(Cc2cncn2C)c2ccc(C#N)cc2)Cc2cccc(-c3ccccc3)c2)c1
15	Cc1ccccc1CN(CCN(Cc1cncn1C)c1ccc(C#N)cc1)S(=O)(=O)c1cn(C)cn1

Target: Protein farnesyltransferase (Mus musculus, UniProt Q61239+Q8K2I1)
Assay: Inhibition of H-Ras farnesylation expressed in mouse NIH3T3 cells
Format: functional, cell-based
Outline: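 Oncogenic H-Ras-transformed NIH3T3 cells were treated with a range of inhibitor concentrations. Detection used peroxidase-conjugated secondary antibodies and enhanced chemiluminescence. IC50 is the mean of three independent assays ± SD unless stated otherwise.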

SMILES	IC50
Cn1cnc(S(=O)(=O)N(CCN(Cc2cncn2C)c2ccc(C#N)cc2)CC(=O)NC(C)(C)C)c1	> 10000 nM
Cn1cnc(S(=O)(=O)N(CCN(Cc2cncn2C)c2ccc(C#N)cc2)Cc2ccco2)c1	800 nM
C=C(C)CN(CCN(Cc1cncn1C)c1ccc(C#N)cc1)S(=O)(=O)c1cn(C)cn1	> 10000 nM
Cc1nc(C)c(CN(CCN(Cc2cncn2C)c2ccc(C#N)cc2)S(=O)(=O)c2cn(C)cn2)s1	> 10000 nM
Cn1cncc1CN(CCN(Cc1ccccc1)S(=O)(=O)c1ccccc1)c1ccc(C#N)cc1	300 nM
Cc1noc(C)c1CN(CCN(Cc1cncn1C)c1ccc(C#N)cc1)S(=O)(=O)c1cn(C)cn1	> 10000 nM

Other lines, results leading:

IC50	SMILES
400 nM	Cn1cnc(S(=O)(=O)N(CCN(Cc2cncn2C)c2ccc(C#N)cc2)Cc2ccsc2)c1
3000 nM	Cn1cnc(S(=O)(=O)N(CCN(Cc2cncn2C)c2ccc(C#N)cc2)Cc2cccc(-c3ccccc3)c2)c1
1000 nM	Cc1ccccc1CN(CCN(Cc1cncn1C)c1ccc(C#N)cc1)S(=O)(=O)c1cn(C)cn1

Target: Geranylgeranyl transferase type 1 (Mus musculus, UniProt Q61239+Q8BUY9)
Assay: Inhibition of Rap1A geranylgeranylation expressed in mouse NIH3T3 cells
Format: functional, cell-based
Outline: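 Oncogenic H-Ras-transformed NIH3T3 cells were treated with a range of inhibitor concentrations. […] Detection used peroxidase-conjugated secondary antibodies and enhanced chemiluminescence. IC50 is the mean of three independent assays ± SD unless stated otherwise.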

SMILES	IC50
Cn1cnc(S(=O)(=O)N(CCN(Cc2cncn2C)c2ccc(C#N)cc2)CC(=O)NC(C)(C)C)c1	> 10000 nM
Cn1cnc(S(=O)(=O)N(CCN(Cc2cncn2C)c2ccc(C#N)cc2)Cc2ccco2)c1	> 10000 nM
C=C(C)CN(CCN(Cc1cncn1C)c1ccc(C#N)cc1)S(=O)(=O)c1cn(C)cn1	> 10000 nM
Cc1nc(C)c(CN(CCN(Cc2cncn2C)c2ccc(C#N)cc2)S(=O)(=O)c2cn(C)cn2)s1	> 10000 nM
Cn1cncc1CN(CCN(Cc1ccccc1)S(=O)(=O)c1ccccc1)c1ccc(C#N)cc1	> 10000 nM
Cc1noc(C)c1CN(CCN(Cc1cncn1C)c1ccc(C#N)cc1)S(=O)(=O)c1cn(C)cn1	> 10000 nM

More lines, now with the values ahead:

IC50	SMILES
> 10000 nM	Cn1cnc(S(=O)(=O)N(CCN(Cc2cncn2C)c2ccc(C#N)cc2)Cc2ccsc2)c1
> 10000 nM	Cn1cnc(S(=O)(=O)N(CCN(Cc2cncn2C)c2ccc(C#N)cc2)Cc2cccc(-c3ccccc3)c2)c1
> 10000 nM	Cc1ccccc1CN(CCN(Cc1cncn1C)c1ccc(C#N)cc1)S(=O)(=O)c1cn(C)cn1
